Laboratory results from ChEMBL document CHEMBL1781931, “Anacardic acid derivatives as inhibitors of glyceraldehyde-3-phosphate dehydrogenase from Trypanosoma cruzi” (Bioorg Med Chem, 2008).
The source made the active and inactive calls. The calls are words filed in the database; no cut-off is given here.

Columns and labels:
[1] = target: T1, Glyceraldehyde-3-phosphate dehydrogenase, glycosomal (Trypanosoma cruzi, UniProt P22513); assay: Inhibition of Trypanosoma cruzi recombinant glycosomal GAPDH expressed in Escherichia coli using GAPDH and D-glyceraldehyde-3-phosphate
T1 sequence (P22513 whole entry): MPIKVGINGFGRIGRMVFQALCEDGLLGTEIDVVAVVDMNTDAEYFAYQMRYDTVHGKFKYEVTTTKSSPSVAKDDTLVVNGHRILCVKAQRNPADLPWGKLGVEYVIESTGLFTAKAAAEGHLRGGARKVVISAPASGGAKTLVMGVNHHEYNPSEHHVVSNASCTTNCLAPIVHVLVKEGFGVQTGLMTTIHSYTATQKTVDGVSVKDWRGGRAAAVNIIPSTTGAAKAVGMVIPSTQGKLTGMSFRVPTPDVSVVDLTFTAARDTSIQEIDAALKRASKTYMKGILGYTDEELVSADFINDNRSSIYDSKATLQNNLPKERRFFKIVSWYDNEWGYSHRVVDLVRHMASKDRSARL
Outline: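 Recombinant T. cruzi GAPDH (20 nM; E. coli-expressed, purified by hydrophobic then cation-exchange chromatography) assayed at 25 °C in triplicate. Buffer: 100 mM triethanolamine-HCl pH 7.5, 1 mM EDTA, 1 mM 2-mercaptoethanol, 30 mM arsenate, 400 µM NAD+, 300 µM G-3-P. NADH formation read at 340 nm for 8 min. Initial rates give % inhibition; IC50 from ≥5 inhibitor concentrations by nonlinear regression.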

[2] = target: T1, Glyceraldehyde-3-phosphate dehydrogenase, glycosomal; assay: Non-competitive inhibition of Trypanosoma cruzi recombinant glycosomal GAPDH expressed in Escherichia coli assessed as dissociation constant for ternary enzyme-substrate-inhibitor complex using D-glyceraldehyde-3-phosphate substrate by Lineweaver-Burk plot method
Outline: (§1)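 Inhibition type and Ki/αKi were determined against each substrate (G-3-P or NAD+), varying that substrate at 3 or 4 inhibitor concentrations. Conditions were otherwise those of the 340 nm NADH assay: 20 nM recombinant GAPDH, pH 7.5 triethanolamine buffer, 25 °C. Double-reciprocal plots were used, with parameters fitted in an enzyme-kinetics module. Means are of ≥3 experiments.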

[3] = target: Glyceraldehyde-3-phosphate dehydrogenase, glycosomal (Trypanosoma cruzi) (UniProt P22513); assay: Inhibition of Trypanosoma cruzi recombinant glycosomal GAPDH expressed in Escherichia coli using GAPDH and D-glyceraldehyde-3-phosphate in presence of 0.01% Triton X-100
Chain of Glyceraldehyde-3-phosphate dehydrogenase, glycosomal (Trypanosoma cruzi) (P22513 whole entry): as above
Outline: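 Assay as for the standard GAPDH rate measurement: 20 nM recombinant enzyme, triethanolamine-HCl pH 7.5 with EDTA, 2-mercaptoethanol, arsenate, 400 µM NAD+ and 300 µM G-3-P, 25 °C, NADH followed at 340 nm. Triton X-100 was added to 0.01% final, from a freshly made 1% (v/v) stock in triethanolamine buffer, to test for nonspecific inhibition.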

[4] = target: T1, Glyceraldehyde-3-phosphate dehydrogenase, glycosomal; assay: Non-competitive inhibition of Trypanosoma cruzi recombinant glycosomal GAPDH expressed in Escherichia coli assessed as dissociation constant for binary enzyme-inhibitor complex using D-glyceraldehyde-3-phosphate substrate by Lineweaver-Burk plot method; outline: as §1
[5] = target: T1, Glyceraldehyde-3-phosphate dehydrogenase, glycosomal; assay: Non-competitive inhibition of Trypanosoma cruzi recombinant glycosomal GAPDH expressed in Escherichia coli assessed as dissociation constant for ternary enzyme-substrate-inhibitor complex using NAD+ substrate by Lineweaver-Burk plot method; outline: as §1
[6] = target: T1, Glyceraldehyde-3-phosphate dehydrogenase, glycosomal; assay: Non-competitive inhibition of Trypanosoma cruzi recombinant glycosomal GAPDH expressed in Escherichia coli assessed as dissociation constant for binary enzyme-inhibitor complex using NAD+ substrate by Lineweaver-Burk plot method; outline: as §1

Row | Structure (SMILES) | IC50 [1] [µM] | other results
1 | CCOC(=O)c1c(CCCCCCOC2CCCCO2)cccc1OC (configuration not stated) | > 250 | –
2 | O=C(O)c1c(O)cccc1CCCCCCCCO | > 250 | –
3 | CCOC(=O)c1c(C=CCCCCOC2CCCCO2)cccc1OC (mixture of isomers) | > 300 | –
4 | CCOC(=O)c1c(O)cccc1CCCCCCCCO | > 250 | –
5 | CCCCCCCCCCCCc1cccc(O)c1C(=O)O | 55 | Ki [2]: 38 µM; inhibition [3]: Active; Ki [4]: 4 µM; Ki [5]: 43 µM; Ki [6]: 5 µM
6 | CCCCCCCCCc1cccc(O)c1C(=O)O | 200 | –
7 | O=C(O)c1c(O)cccc1CCCCCCCCCCO | 240 | –
8 | CCCCCCCCCCC=Cc1cccc(OC)c1C(=O)OCC (mixture of isomers) | > 300 | –
9 | CCCCCCCCCc1cccc(O)c1C(=O)OCC | > 250 | –
10 | CCCCCCCCCc1cccc(OC)c1C(=O)OCC | > 250 | –
11 | CCCCCCCCCCCCc1cccc(O)c1C(=O)OCC | 215 | –
12 | CCOC(=O)c1c(O)cccc1CCCCCCCCCCO | > 250 | –
13 | O=CCCCCCCCc1cccc(O)c1C(=O)O | > 250 | –
14 | CCCCCCCCCCCCc1cccc(OC)c1C(=O)OCC | > 250 | –
15 | CCOC(=O)c1c(C=CCCCCCCOC2CCCCO2)cccc1OC (mixture of isomers) | > 300 | –
16 | CCOC(=O)c1c(CCCCCCCCOC2CCCCO2)cccc1OC (configuration not stated) | > 250 | –
17 | C=CC/C=C\C/C=C\CCCCCCCc1cccc(O)c1C(=O)O [ANACARDIC ACID] | 28 | Ki [2]: 4 µM; inhibition [3]: Active; Ki [4]: 2 µM; Ki [5]: 6 µM; Ki [6]: 4 µM
18 | CCOC(=O)c1c(O)cccc1CCCCCCO | > 250 | –
19 | CCOC(=O)c1c(CCCCCCCCCCOC2CCCCO2)cccc1OC (configuration not stated) | > 250 | –
20 | CCOC(=O)c1c(C=CCCCCCCCCOC2CCCCO2)cccc1OC (mixture of isomers) | > 300 | –
21 | CCCCCCCC=Cc1cccc(OC)c1C(=O)OCC (mixture of isomers) | > 300 | –
22 | O=C(O)c1c(O)cccc1CCCCCCO | > 250 | –
